Measurements published in ChEMBL document CHEMBL1136729, “Synthesis of 3'- and 5'-nitrooxy pyrimidine nucleoside nitrate esters: "nitric oxide donor" agents for evaluation as anticancer and antiviral agents” (J Med Chem, 2003).
Converted amounts (≈) assume the structure as drawn.

system: Monkey; assay: (§1) Antiviral activity against Punta toro virus in vero cell cultures; type: functional, organism-based, Chlorocebus sabaeus; conditions: Cercopithecidae

Compound	IC50
O=c1ccn([C@H]2C[C@H](O[N+](=O)[O-])[C@@H](CO)O2)c(=O)[nH]1	> 80 µg/mL
O=c1[nH]c(=O)n([C@H]2C[C@H](O[N+](=O)[O-])[C@@H](CO)O2)cc1I	> 80 µg/mL

system: EMT6; assay: (§2) In vitro cell cytotoxicity against EMT-6 cell lines; type: functional; conditions: Mus musculus
Method in brief: (§3)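 MTT assay. KBALB, KBALB-STK, 143B and 143B-LTK cells were grown in DMEM with 10% FBS; EMT-6 cells in Waymouth medium with 12.5% FBS. Cells were seeded at 8 × 10² per well and grown 24 h. Compound in DMEM was added for 3 days at 37 °C in 5% CO2, followed by MTT for 4 h, DMSO solubilisation and blank-corrected A540. CC50 is the concentration cutting A540 to 50% of control, mean of n = 6.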

Compound	CC50
Nc1nc(=O)n([C@H]2C[C@H](O[N+](=O)[O-])[C@@H](CO)O2)cc1I	340 µM
O=c1[nH]c(=O)n([C@H]2C[C@H](O[N+](=O)[O-])[C@@H](CO)O2)cc1I	23 µM

system: not listed separately; assay: as §2; type: functional; conditions: Mus musculus, EMT6; method in brief: as §3

Compound	CC50
Cc1cn([C@H]2C[C@H](O)[C@@H](CO)O2)c(=O)[nH]c1=O [DOXRIBTIMINE]	130 µM
O=c1[nH]c(=O)n([C@H]2C[C@H](O[N+](=O)[O-])[C@@H](CO)O2)cc1F	6.2 µM
O=c1[nH]c(=O)n([C@H]2C[C@H](O)[C@@H](CO)O2)cc1I [IDOXURIDINE]	380 µM

system: Human alphaherpesvirus 1; assay: (§4) Inhibitory activity against herpes simplex virus […]; type: functional, organism-based; conditions: not given

Compound	IC50
O=c1[nH]c(=O)n([C@H]2C[C@H](O[N+](=O)[O-])[C@@H](CO)O2)cc1I	48 µg/mL (≈ 120 µM)

system: Human alphaherpesvirus 2; assay: as §4; type: functional, organism-based; conditions: not given

Compound	IC50
O=c1[nH]c(=O)n([C@H]2C[C@H](O[N+](=O)[O-])[C@@H](CO)O2)cc1I	48 µg/mL (≈ 120 µM)

system: Sindbis virus; assay: Antiviral activity against sindbus virus; type: functional, organism-based; conditions: not given

Compound	IC50
O=c1ccn([C@H]2C[C@H](O[N+](=O)[O-])[C@@H](CO)O2)c(=O)[nH]1	> 80 µg/mL
O=c1[nH]c(=O)n([C@H]2C[C@H](O[N+](=O)[O-])[C@@H](CO)O2)cc1F	> 80 µg/mL
Cc1cn([C@H]2C[C@H](O[N+](=O)[O-])[C@@H](CO)O2)c(=O)[nH]c1=O	> 80 µg/mL
O=c1[nH]c(=O)n([C@H]2C[C@H](O[N+](=O)[O-])[C@@H](CO)O2)cc1I	> 80 µg/mL

system: Human respirovirus 3; assay: Antiviral activity against parainfluenza-3 virus; type: functional, organism-based; conditions: not given

Compound	IC50
O=c1ccn([C@H]2C[C@H](O[N+](=O)[O-])[C@@H](CO)O2)c(=O)[nH]1	> 80 µg/mL
O=c1[nH]c(=O)n([C@H]2C[C@H](O[N+](=O)[O-])[C@@H](CO)O2)cc1F	> 80 µg/mL
Cc1cn([C@H]2C[C@H](O[N+](=O)[O-])[C@@H](CO)O2)c(=O)[nH]c1=O	> 80 µg/mL
O=c1[nH]c(=O)n([C@H]2C[C@H](O[N+](=O)[O-])[C@@H](CO)O2)cc1I	> 80 µg/mL

system: 143B; assay: In vitro cell cytotoxicity against 143B-LTK cell lines expressed in HSV-1 TK; type: functional; conditions: Homo sapiens; method in brief: as §3

Compound	CC50
O=c1ccn([C@H]2C[C@H](O[N+](=O)[O-])[C@@H](CO)O2)c(=O)[nH]1	850 µM
O=c1[nH]c(=O)n([C@H]2C[C@H](O[N+](=O)[O-])[C@@H](CO)O2)cc1F	74 µM
O=c1[nH]c(=O)n([C@H]2C[C@H](O)[C@@H](CO)O2)cc1I [IDOXURIDINE]	7400 µM
Nc1nc(=O)n([C@H]2C[C@H](O[N+](=O)[O-])[C@@H](CO)O2)cc1I	200 µM
O=c1[nH]c(=O)n([C@H]2C[C@H](O[N+](=O)[O-])[C@@H](CO)O2)cc1I	410 µM

system: Punta Toro virus; assay: as §1; type: functional, organism-based; conditions: not given

Compound	IC50
O=c1[nH]c(=O)n([C@H]2C[C@H](O[N+](=O)[O-])[C@@H](CO)O2)cc1F	> 80 µg/mL
Cc1cn([C@H]2C[C@H](O[N+](=O)[O-])[C@@H](CO)O2)c(=O)[nH]c1=O	> 80 µg/mL

system: not listed separately; assay: Compound was tested for in vitro nitric oxide release in the presence of 18 mM L-cysteine at 16 h; type: functional; conditions: not given
Method in brief: (§5)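 Compound (2 mM stock in 0.1 M phosphate buffer pH 7.4) was mixed 1:1 with freshly made 36 mM L-cysteine in the same buffer and incubated at 37 °C for 1 or 16 h without air. The mixture was exposed to air for 10 min, then Griess reagent was added. A540 was read after 10 min. Nitrite was calculated from a 0–60 μM sodium nitrite standard curve, n = 3.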

Compound	NO release
O=c1[nH]c(=O)n([C@H]2C[C@H](O[N+](=O)[O-])[C@@H](CO)O2)cc1F	3.8%
Nc1nc(=O)n([C@H]2C[C@H](O[N+](=O)[O-])[C@@H](CO)O2)cc1I	47.2%
Cc1cn([C@H]2C[C@H](O[N+](=O)[O-])[C@@H](CO)O2)c(=O)[nH]c1=O	53.6%
O=c1[nH]c(=O)n([C@H]2C[C@H](O[N+](=O)[O-])[C@@H](CO)O2)cc1I	37.6%

system: 143B; assay: In vitro cell cytotoxicity against 143-B cell lines (Human osteosarcoma cell line); type: functional; conditions: not given; method in brief: as §3

Compound	CC50
O=c1[nH]c(=O)n([C@H]2C[C@H](O[N+](=O)[O-])[C@@H](CO)O2)cc1F	2.4 µM
O=c1[nH]c(=O)n([C@H]2C[C@H](O)[C@@H](CO)O2)cc1I [IDOXURIDINE]	7000 µM
Nc1nc(=O)n([C@H]2C[C@H](O[N+](=O)[O-])[C@@H](CO)O2)cc1I	200 µM
O=c1[nH]c(=O)n([C@H]2C[C@H](O[N+](=O)[O-])[C@@H](CO)O2)cc1I	580 µM

species on record: Rattus norvegicus; assay: Compound was tested for in vitro nitric oxide release in the presence of rat serum at 16 h; type: functional; conditions: not given
Method in brief: (§6)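 Compound (1 × 10⁻² M stock) was mixed 1:9 with filtered rat serum. It was incubated at 37 °C for 1 or 16 h with 0.2 U/mL Aspergillus nitrate reductase, 50 mM HEPES, 5 μM FAD and 0.1 mM NADPH. Leftover NADPH was removed with lactate dehydrogenase plus pyruvate over 10 min. Griess reagent was added and A540 read after 10 min at 25 °C. % NO release came from a nitrite standard curve, n = 3.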

Compound	NO release
O=c1ccn([C@H]2C[C@H](O[N+](=O)[O-])[C@@H](CO)O2)c(=O)[nH]1	9%
O=c1[nH]c(=O)n([C@H]2C[C@H](O[N+](=O)[O-])[C@@H](CO)O2)cc1F	6.6%
Nc1nc(=O)n([C@H]2C[C@H](O[N+](=O)[O-])[C@@H](CO)O2)cc1I	17.6%
Cc1cn([C@H]2C[C@H](O[N+](=O)[O-])[C@@H](CO)O2)c(=O)[nH]c1=O	7.4%
O=c1[nH]c(=O)n([C@H]2C[C@H](O[N+](=O)[O-])[C@@H](CO)O2)cc1I	13.2%

system: Coxsackievirus B4; assay: Antiviral activity against coxsackie B4 virus; type: functional, organism-based; conditions: Enterovirus B

Compound	IC50
O=c1ccn([C@H]2C[C@H](O[N+](=O)[O-])[C@@H](CO)O2)c(=O)[nH]1	> 80 µg/mL
O=c1[nH]c(=O)n([C@H]2C[C@H](O[N+](=O)[O-])[C@@H](CO)O2)cc1F	> 80 µg/mL
Cc1cn([C@H]2C[C@H](O[N+](=O)[O-])[C@@H](CO)O2)c(=O)[nH]c1=O	> 80 µg/mL
O=c1[nH]c(=O)n([C@H]2C[C@H](O[N+](=O)[O-])[C@@H](CO)O2)cc1I	> 80 µg/mL

species on record: Rattus norvegicus; assay: Compound was tested for in vitro nitric oxide release in the presence of rat serum at 1 h; type: functional; conditions: not given; method in brief: as §6

Compound	NO release
O=c1ccn([C@H]2C[C@H](O[N+](=O)[O-])[C@@H](CO)O2)c(=O)[nH]1	7.7%
O=c1[nH]c(=O)n([C@H]2C[C@H](O[N+](=O)[O-])[C@@H](CO)O2)cc1F	4%
Nc1nc(=O)n([C@H]2C[C@H](O[N+](=O)[O-])[C@@H](CO)O2)cc1I	12.5%
Cc1cn([C@H]2C[C@H](O[N+](=O)[O-])[C@@H](CO)O2)c(=O)[nH]c1=O	7.4%
O=c1[nH]c(=O)n([C@H]2C[C@H](O[N+](=O)[O-])[C@@H](CO)O2)cc1I	12.3%

system: not listed separately; assay: Compound was tested for in vitro nitric oxide release in the presence of 18 mM L-cysteine at 1 h; type: functional; conditions: not given; method in brief: as §5

Compound	NO release
O=c1ccn([C@H]2C[C@H](O[N+](=O)[O-])[C@@H](CO)O2)c(=O)[nH]1	4.9%
O=c1[nH]c(=O)n([C@H]2C[C@H](O[N+](=O)[O-])[C@@H](CO)O2)cc1F	0%
Nc1nc(=O)n([C@H]2C[C@H](O[N+](=O)[O-])[C@@H](CO)O2)cc1I	4%
Cc1cn([C@H]2C[C@H](O[N+](=O)[O-])[C@@H](CO)O2)c(=O)[nH]c1=O	4.9%
O=c1[nH]c(=O)n([C@H]2C[C@H](O[N+](=O)[O-])[C@@H](CO)O2)cc1I	3.9%

system: Mammalian orthoreovirus 1; assay: Antiviral activity against reovirus-1; type: functional, organism-based; conditions: not given

Compound	IC50
O=c1ccn([C@H]2C[C@H](O[N+](=O)[O-])[C@@H](CO)O2)c(=O)[nH]1	> 80 µg/mL
O=c1[nH]c(=O)n([C@H]2C[C@H](O[N+](=O)[O-])[C@@H](CO)O2)cc1F	> 80 µg/mL
Cc1cn([C@H]2C[C@H](O[N+](=O)[O-])[C@@H](CO)O2)c(=O)[nH]c1=O	> 80 µg/mL
O=c1[nH]c(=O)n([C@H]2C[C@H](O[N+](=O)[O-])[C@@H](CO)O2)cc1I	> 80 µg/mL

system: KBALB-STK; assay: In vitro cell cytotoxicity against KBALB-STK cell lines expressed in HSV-1 TK; type: functional; conditions: Mus musculus; method in brief: as §3

Compound	CC50
Cc1cn([C@H]2C[C@H](O)[C@@H](CO)O2)c(=O)[nH]c1=O [DOXRIBTIMINE]	100 µM
O=c1[nH]c(=O)n([C@H]2C[C@H](O[N+](=O)[O-])[C@@H](CO)O2)cc1F	3.5 µM
O=c1[nH]c(=O)n([C@H]2C[C@H](O)[C@@H](CO)O2)cc1I [IDOXURIDINE]	10 µM
Nc1nc(=O)n([C@H]2C[C@H](O[N+](=O)[O-])[C@@H](CO)O2)cc1I	250 µM
Cc1cn([C@H]2C[C@H](O[N+](=O)[O-])[C@@H](CO)O2)c(=O)[nH]c1=O	7000 µM
O=c1[nH]c(=O)n([C@H]2C[C@H](O[N+](=O)[O-])[C@@H](CO)O2)cc1I	260 µM

system: KBALB cell line; assay: In vitro cell cytotoxicity against KBALB cell line (transformed fibroblast sarcoma cell line); type: functional; conditions: Mus musculus; method in brief: as §3

Compound	CC50
Cc1cn([C@H]2C[C@H](O)[C@@H](CO)O2)c(=O)[nH]c1=O [DOXRIBTIMINE]	95 µM
O=c1[nH]c(=O)n([C@H]2C[C@H](O[N+](=O)[O-])[C@@H](CO)O2)cc1F	8 µM
O=c1[nH]c(=O)n([C@H]2C[C@H](O)[C@@H](CO)O2)cc1I [IDOXURIDINE]	97 µM
Nc1nc(=O)n([C@H]2C[C@H](O[N+](=O)[O-])[C@@H](CO)O2)cc1I	1000 µM
Cc1cn([C@H]2C[C@H](O[N+](=O)[O-])[C@@H](CO)O2)c(=O)[nH]c1=O	1000 µM
O=c1[nH]c(=O)n([C@H]2C[C@H](O[N+](=O)[O-])[C@@H](CO)O2)cc1I	240 µM

system: Vaccinia virus; assay: Inhibitory activity against vaccinia virus; type: functional, organism-based; conditions: Orthopoxvirus vaccinia

Compound	IC50
O=c1[nH]c(=O)n([C@H]2C[C@H](O[N+](=O)[O-])[C@@H](CO)O2)cc1I	48 µg/mL (≈ 120 µM)

system: Respiratory syncytial virus; assay: Antiviral activity against respiratory syncytial virus in Hela cell cultures; type: functional, organism-based; conditions: human respiratory syncytial virus

Compound	IC50
O=c1ccn([C@H]2C[C@H](O[N+](=O)[O-])[C@@H](CO)O2)c(=O)[nH]1	> 80 µg/mL
O=c1[nH]c(=O)n([C@H]2C[C@H](O[N+](=O)[O-])[C@@H](CO)O2)cc1F	> 80 µg/mL
Cc1cn([C@H]2C[C@H](O[N+](=O)[O-])[C@@H](CO)O2)c(=O)[nH]c1=O	> 80 µg/mL
O=c1[nH]c(=O)n([C@H]2C[C@H](O[N+](=O)[O-])[C@@H](CO)O2)cc1I	> 80 µg/mL
